pEC50, pIC50: −log10 of the molar value. Where “and” joins values, the source holds several entries; their conditions need not be identical. Identical values can stand only once.
How the values were obtained:
[1] = tested on: Human immunodeficiency virus 1; experiment: Antiviral activity against HIV1 RF infected in human CEM-SS cells assessed as cytoprotective effect by measuring cell viability at 0.78 to 50 uM by XTT assay relative to control; assay type: functional
Summary of the method: (§1)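 HIV-1 strain RF infection of CEM-SS cells. Samples dissolved at 10 mM in DMSO, tested at 2-fold dilutions from 50 µM down to 0.78 µM final, in duplicate. EC50 estimated by regression analysis.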

[2] = Inhibition of HIV1 RT-RNase H activity using 18-nucleotide 3'-fluorescein-labeled RNA/5'-dabsyl-labeled DNA hybrid after 10 mins by FRET assay; parameters: species or system Human immunodeficiency virus 1
[3] = tested on: Human immunodeficiency virus 1; experiment: Stabilization of HIV1 RT-RNase H by sypro-orange dye-based differential scanning fluorimetric analysis
Summary of the method: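 Thermal shift of HIV RT RNase H in 20 mM HEPES pH 7.5, 10 mM MgCl2, 100 mM NaCl with Sypro Orange at 1:2000. 1 µL of 1 mM compound in DMSO added to 49 µL of this buffer. Heated 30 to 80 °C in 0.2 °C steps, read at ex 483 / em 568 nm. ΔTm determined, duplicate runs.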

CEM-SS = experiment: (§2) Cytotoxicity against human CEM-SS cells assessed as reduction in cell viability by XTT assay; assay type: cell-based; conditions: cem-ss
Summary of the method: (§3)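 Uninfected CEM-SS cells in the same plate as the HIV-1 RF infection assay. Compounds tested at 2-fold dilutions from 50 µM to 0.78 µM final, in duplicate. CC50 estimated by regression analysis.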

[4] = as §2; assay type: cell-based; conditions: CEM-SS cells; summary of the method: as §3
[5] = tested on: Human immunodeficiency virus 1; experiment: Antiviral activity against HIV1 RF infected in human CEM-SS cells assessed as cytoprotective effect by measuring increase in cell viability by XTT assay; assay type: functional, cell-based; summary of the method: as §1

SMILES | Activity [1] [%] | pIC50 [2] | ΔTm [3] | CC50 (CEM-SS) | CC50 [4] [µM] | pEC50 ([5]; Human immunodeficiency virus 1, RF, CEM-SS) | pEC50 [5]
Cc1cc(O)c(=O)c(O)cc1-c1ccc(C(F)(F)F)cc1 | <35 | 6.10 and 5.96 | 0.2 °C and 0.9 °C | 2.2 to 6.7 µM | 2.3 to 7.1 | – | –
Cc1cc(O)c(=O)c(O)cc1-c1ccccc1 | <35 | 6.60 and 6.41 | 2.2 °C and 1.5 °C | 5.6 to 7 µM and 2.5 to 3.7 µM | – | – | –
CCOC(=O)c1cc(O)c(=O)c(O)cc1C | <50 | 6.27 and 6.60 | 2.9 °C and 2.4 °C | 8.5 to 9.7 µM and 22 µM | – | 5.29 to 5.32 | –
Cc1cc(O)c(=O)c(O)cc1C(=O)c1ccccc1 | <35 | 6.49 and 6.66 | 2.5 °C and 2.9 °C | 2.6 to 8.8 µM and 7.2 to 8.8 µM | – | – | –
COC(=O)c1cc(O)c(=O)c(O)cc1C | – | 6.36 and 6.80 | 2.9 °C and 2.7 °C | 5.4 to 11 µM and 15 µM | – | – | 5.38 to 5.66 and 5.11 to 5.14
Cc1cc(O)c(=O)c(O)cc1-c1cccc2ccccc12 | <35 | 6.25 and 6.59 | 1 °C and 1.5 °C | 3.3 to 6.7 µM | 2.1 to 5.4 | – | –
Cc1cc(O)c(=O)c(O)cc1C(=O)C1CCCCC1 | <35 | 6.28 and 6.68 | 2 °C and 2.4 °C | 2.7 to 7 µM | 2.3 to 3.1 | – | –
Cc1cc(O)c(=O)c(O)cc1C(=O)c1ccc(-c2ccccc2)cc1 | <35 | 6.00 and 6.23 | 1.7 °C and 1.9 °C | 0.1 to 0.83 µM | 0.14 to 0.97 | – | –
CC(=O)c1cc(O)c(=O)c(O)cc1C | – | 6.24 and 6.54 | 2.3 °C and 2.9 °C | 7.7 to 24 µM and 20 to 21 µM | – | – | 5.28 to 5.55 and 5.14 to 5.19

Source: ChEMBL document CHEMBL3992483, “Traceless Solid-Phase α-Hydroxytropolone Synthesis” (Medchemcomm, 2016)
